According to ChEMBL document CHEMBL1140862, “Berberine analogues as a novel class of the low-density-lipoprotein receptor up-regulators: synthesis, structure-activity relationships, and cholesterol-lowering efficacy” (J Med Chem, 2009):
Active and inactive are the calls of the source. The rule behind the calls is not given here.

How the values were obtained:
[1] = tested on: HepG2; assay: Induction of LDLR mRNA expression in human HepG2 cells after 12 hrs by RT-PCR assay relative to untreated control; type: functional
Outline: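 HepG2 cells kept in RPMI-1640 with 10% FBS, moved 24 h before dosing to 10% LPDS, then at ~80% confluence to RPMI-1640 with 0.5% LPDS plus compound (5.0 µg/mL in table; concentrations as indicated in figure), 12 h, 37 °C. Total RNA reverse-transcribed, TaqMan real-time PCR, comparative CT method with GAPDH reference; fold of untreated cells (=1); mean of three experiments.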

[2] = tested on: Mus musculus; assay: Reduction of blood cholesterol level in hyperlipidemic C57BL/6J mouse at 100 mg/kg, po daily twice for 21 days relative to control; type: functional; design: scale not given: the % may be the effect or the level left
Outline: (§1)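 Male C57BL/6J mice fed HFHC diet 8 weeks, then gavaged twice daily (0.2 mL saline suspension) at 100 (mg/kg)/day for 21 days (n = 8; untreated n = 6). Fasted tail-snip blood; total cholesterol and LDL-c by commercial kits relative to untreated control.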

[3] = tested on: Bel-7402; assay: Induction of LDLR […] in human Bel7402 cells after 12 hrs by RT-PCR assay relative to control; type: functional, cell-based
[4] = Elimination half life in po dosed human; type: ADME, organism-based; conditions: in vivo, read-out: beta t1/2 (converted)
[5] = tested on: Rattus norvegicus; assay: Reduction of blood low density lipoprotein cholesterol level in hyperlipidemic Sprague-Dawley rat at 100 mg/kg, po daily twice for 30 days relative to control; type: functional; design: scale not given: the % may be the effect or the level left
Outline: (§2)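 Male Sprague-Dawley rats on HFHC diet 8 weeks, then saline suspension by gavage at 100 (mg/kg)/day, twice daily, 30 days (n = 8; untreated HFHC n = 6; normal-diet controls). Fasted tail-snip blood at end point; total cholesterol and LDL-c by commercial kits; percent reduction versus untreated HFHC control; mean ± SEM.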

[6] = tested on: Rattus norvegicus; assay: Induction of HMG-CoA reductase mRNA expression in hyperlipidemic Sprague-Dawley rat liver at 100 mg/kg, po daily twice for 30 days by RT-PCR; type: functional, organism-based; design: dose 100 mg/kg
Outline: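 Male Sprague-Dawley rats (180 ± 10 g) fed HFHC diet (2% cholesterol, 10% yolk powder, 15% lard, 0.2% sodium cholate) 8 weeks, then gavaged with compound suspended in saline, 100 (mg/kg)/day, twice daily, 30 days (n = 8; untreated n = 6). Liver RNA, TaqMan real-time RT-PCR, comparative CT with GAPDH; fold of untreated HFHC control.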

[7] = tested on: Mus musculus; assay: Reduction of blood low density lipoprotein cholesterol level in hyperlipidemic C57BL/6J mouse at 100 mg/kg, po daily twice for 21 days relative to control; type: functional; design: scale not given: the % may be the effect or the level left; outline: as §1
[8] = tested on: Rattus norvegicus; assay: Reduction of blood cholesterol level in hyperlipidemic Sprague-Dawley rat at 100 mg/kg, po daily twice; type: functional, organism-based; design: dose 100 mg/kg; conditions: TDE = time-dependent effect
[9] = tested on: Rattus norvegicus; assay: Reduction of blood low density lipoprotein cholesterol level in hyperlipidemic Sprague-Dawley rat at 100 mg/kg, po daily twice; type: functional, organism-based; design: dose 100 mg/kg; conditions: TDE = time-dependent effect
[10] = tested on: Rattus norvegicus; assay: Reduction of blood cholesterol level in hyperlipidemic Sprague-Dawley rat at 100 mg/kg, po daily twice for 30 days relative to control; type: functional; design: scale not given: the % may be the effect or the level left; outline: as §2
[11] = tested on: HepG2; assay: Induction of LDLR protein expression in human HepG2 cells at 10 ug/mL after 12 hrs by flow cytometry; type: functional, cell-based
Outline: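 HepG2 cells in LPDS medium treated 12 h with 10 µg/mL compound, detached, fixed in 2% paraformaldehyde at 4 °C overnight, blocked, stained on ice 1 h with rabbit polyclonal anti-LDLR (1:25), then FITC goat anti-rabbit IgG (1:50) 30 min; normal rabbit IgG background control; cell-surface fluorescence by flow cytometry.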

## CCc1c2[n+](cc3c(OC)c(OC)ccc13)CCc1cc3c(cc1-2)OCO3.[Cl-]
[1]
  fold change (FC): 1.04

## CCCOc1cc2c(cc1OCCC)-c1cc3ccc(OC)c(OC)c3c[n+]1CC2.[Br-]
[1]
  fold change (FC): 0.9

## CCCCc1c2[n+](cc3c(OC)c(OC)ccc13)CCc1cc3c(cc1-2)OCO3.[Cl-]
[1]
  fold change (FC): 0.9

## COc1ccc2c(c1OC)C[N+]1(CCO)CCc3cc4c(cc3C1C2)OCO4.[Br-] (stereo not given)
[1]
  fold change (FC): 1.2

## COc1ccc2c(c1OC)C[N+]1(Cc3ccccc3)CCc3cc4c(cc3C1C2)OCO4.[Br-] (stereo not given)
[1]
  fold change (FC): 1.1

## COc1ccc2c(c1OC)CN1CCc3cc4c(cc3[C@@H]1C2)OCO4 [CANADINE]
[1]
  fold change (FC): 1

## COc1ccc2c(Cc3ccccc3)c3[n+](cc2c1OC)CCc1cc2c(cc1-3)OCO2.[Br-]
[1]
  fold change (FC): 1.4

## COc1cc2c[n+]3c(c(Cc4ccccc4)c2cc1OC)-c1cc2c(cc1CC3)OCO2.[Br-]
[1]
  fold change (FC): 1

## CCCCCCc1c2[n+](cc3cc(OC)c(OC)cc13)CCc1cc3c(cc1-2)OCO3.[Cl-]
[1]
  fold change (FC): 1.1

## COc1cc2c(cc1OC)CN1CCc3cc4c(cc3C1C2)OCO4 (stereo not given)
[1]
  fold change (FC): 1.3

## CCCC[N+]12CCc3cc4c(cc3C1Cc1ccc(OC)c(OC)c1C2)OCO4.[Br-] (stereo not given)
[1]
  fold change (FC): 1.1

## CC[N+]12CCc3cc4c(cc3C1Cc1ccc(OC)c(OC)c1C2)OCO4.[Br-] (stereo not given)
[1]
  fold change (FC): 1

## COc1cc2c(cc1O)-c1cc3ccc(OC)c(OC)c3c[n+]1CC2.[I-] [COLUMBAMINE IODIDE]
[1]
  fold change (FC): 1

## COc1cc2c[n+]3c(c(C)c2cc1OC)-c1cc2c(cc1CC3)OCO2.[Cl-]
[1]
  fold change (FC): 0.9

## COc1ccc2c(C)c3[n+](cc2c1OC)CCc1cc2c(cc1-3)OCO2.[Cl-]
[1]
  fold change (FC): 1.1

## CC[N+]12CCc3cc4c(cc3C1Cc1cc(OC)c(OC)cc1C2)OCO4.[Br-] (stereo not given)
[1]
  fold change (FC): 0.8

## COc1ccc2cc3[n+](cc2c1OC)CCc1cc(OCc2ccccc2)c(OCc2ccccc2)cc1-3.[Br-]
[1]
  fold change (FC): 1

## CCCc1c2[n+](cc3c(OC)c(OC)ccc13)CCc1cc3c(cc1-2)OCO3.[Cl-]
[1]
  fold change (FC): 0.9

## CCOC(=O)C[N+]12CCc3cc4c(cc3C1Cc1ccc(OC)c(OC)c1C2)OCO4.[Br-] (stereo not given)
[1]
  fold change (FC): 0.8

## CCOc1cc2c(cc1O)-c1cc3ccc(OC)c(OC)c3c[n+]1CC2.[Br-]
[1]
  fold change (FC): 0.9

## CCC[N+]12CCc3cc4c(cc3C1Cc1cc(OC)c(OC)cc1C2)OCO4.[I-] (stereo not given)
[1]
  fold change (FC): 0.9

## CCCCc1c2[n+](cc3cc(OC)c(OC)cc13)CCc1cc3c(cc1-2)OCO3.[Cl-]
[1]
  fold change (FC): 0.9

## COc1cc2c(cc1OC)-c1cc3ccc(OC)c(OC)c3c[n+]1CC2.[I-]
[1]
  fold change (FC): 0.8

## CCC[N+]12CCc3cc4c(cc3C1Cc1ccc(OC)c(OC)c1C2)OCO4.[I-] (stereo not given)
[1]
  fold change (FC): 1.2

## CCOC(=O)C[N+]12CCc3cc4c(cc3C1Cc1cc(OC)c(OC)cc1C2)OCO4.[Br-] (stereo not given)
[1]
  fold change (FC): 1

## CCCCCCc1c2[n+](cc3c(OC)c(OC)ccc13)CCc1cc3c(cc1-2)OCO3.[Cl-]
[1]
  fold change (FC): 1

## COc1cc2c(cc1OC)C[N+]1(C)CCc3cc4c(cc3C1C2)OCO4.[I-] (stereo not given)
[1]
  fold change (FC): 0.9

## COc1ccc2cc3[n+](cc2c1OC)CCc1cc2c(cc1-3)OCO2.[Cl-] [BERBERINE CHLORIDE]
[2]
  Activity: 16.7%
[3]
  Activity: Active
[4]
  half-life: 2.94 h
[5]
  Activity: 31.6%
[6]
  Activity: inactive
[7]
  Activity: 23.9%
[8]
  Activity: tde
[9]
  Activity: tde
[10]
  Activity: 27.4%
[1]
  fold change (FC): 2.2
[11]
  Activity: Active

## COc1ccc2c(c1OC)C[N+]1(C)CCc3cc4c(cc3C1C2)OCO4.[I-] (stereo not given)
[1]
  fold change (FC): 1.1

## COc1cc2c(cc1OC)C[N+]1(Cc3ccccc3)CCc3cc4c(cc3C1C2)OCO4.[Br-] (stereo not given)
[1]
  fold change (FC): 0.9
